Assay outcomes: PubChem, The Scripps Research Institute Molecular Screening Center
This is a sample that favours compounds with a hit; in the whole collection about 1.2% have one here.
zfTRPN1 agonist: zebrafish TRPN1 (NompC) channel agonism; HEK293 zebrafish TRPN1-YFP, Fluo-8 calcium fluorescence; 100% = response to 87 µM carbachol; activation, % at 3 µM; 0.18% of 220,000 active; AID 1424;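 active = activation above its plate's cutoff, the mean activation of test wells on that plate plus 3 SD, cut at about 19% in these data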;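 also: 0% = DMSO alone and 100% = 87 µM carbachol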
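Control set: carbachol 87 µM as high control, DMSO as low control; system: HEK293 stable line with zebrafish TRPN1-YFP; read-out: % activation versus carbachol response; detection: intracellular calcium fluorescence with Fluo-8; doses: single test compound dose, 3 µM nominal, 0.3% DMSO; schedule: dye 1 h 37 °C plus 30 min RT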
TRPML3 ag: agonists of human TRPML3 channel | HEK293 TRPML3-YFP, Fluo-8 calcium fluorescence; 100% = the carbachol control signal | 0.29% of 220,000 active | AID 1448 | activation, % at 3 µM;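 active = activation above its plate's cutoff, the mean activation of the plate's test wells plus 3 SD, cut at about 12% in these data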;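 also: 0% = DMSO only wells and 100% = carbachol wells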
Target sequence (Q8TDD5 whole entry, looked up): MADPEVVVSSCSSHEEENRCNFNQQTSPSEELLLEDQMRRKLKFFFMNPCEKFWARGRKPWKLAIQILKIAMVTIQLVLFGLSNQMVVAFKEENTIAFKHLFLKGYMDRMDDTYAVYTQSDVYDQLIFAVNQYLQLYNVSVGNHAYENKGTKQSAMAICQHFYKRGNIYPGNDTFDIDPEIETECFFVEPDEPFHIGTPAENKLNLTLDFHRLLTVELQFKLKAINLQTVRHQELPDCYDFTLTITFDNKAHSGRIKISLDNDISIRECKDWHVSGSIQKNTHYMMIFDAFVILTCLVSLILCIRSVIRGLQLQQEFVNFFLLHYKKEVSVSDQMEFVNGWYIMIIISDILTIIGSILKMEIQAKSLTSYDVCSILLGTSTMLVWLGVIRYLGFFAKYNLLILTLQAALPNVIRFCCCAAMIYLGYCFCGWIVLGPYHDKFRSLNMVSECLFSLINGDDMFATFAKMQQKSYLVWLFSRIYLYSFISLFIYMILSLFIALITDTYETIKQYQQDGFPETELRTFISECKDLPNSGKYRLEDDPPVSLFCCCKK
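Test system: TRPML3-YFP stable HEK293 cells. Doses: single point at 3 µM. Incubation: dye loading 1 h 37 °C then 30 min ambient, 125 s read. Signal: Fluo-8 calcium dye fluorescence, ex 470-495, em 515-575 nm. Measure: percent activation from peak-to-basal fluorescence ratio, scaled between DMSO and carbachol.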
CHO-K1 Ca antag: counter-screen for M1 antagonists: effect in parental CHO-K1 cells | 0.6% of 360,000 active | AID 602250 | ATP-induced calcium, Fluo-8 fluorescence | inhibition, % at 3 µM;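 active = inhibition above a per-plate cutoff, the plate's mean sample inhibition plus 3 SD, cut at about 24% in these data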;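 also: 0% = DMSO plus EC80 ATP and 100% = DMSO alone without ATP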
M1 PAM parental: nonselective activator or artifact in parental CHO-K1 calcium assay. 0.02% of 360,000 active. AID 602247. ATP EC20, Fluo-8 calcium fluorescence; 0% at ATP EC20, 100% at ATP max. activation, % at 3 µM;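 active = activation above the run cutoff, the mean activation of all test compounds plus 3 SD, cut at about 40% in these data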;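 also: peak over basal fluorescence ratio in a 140 s read after ATP addition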
M1 ag parental: counter-screen for M1 agonists: effect in parental CHO-K1 cells; activation, % at 3 µM; 0.48% of 360,000 active; Fluo-8 calcium fluorescence; scaled to maximal ATP response, vehicle zero; AID 602248; in the data active = activation above about 15%;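 also: untransfected CHO-K1 host cells lacking M1 receptor as counterscreen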
Numbers without * were called inactive; · = no result shown.

SMILES	zfTRPN1 agonist	TRPML3 ag	CHO-K1 Ca antag	M1 PAM parental	M1 ag parental
COC(=O)[C@H](Cc1ccccc1)NC(=O)/C=C/[C@H]1O[C@@H](n2cc(C)c(=O)[nH]c2=O)C[C@@H]1O	·	·	-15.4	8.0	0.7
Cc1ccccc1C(=O)N1CCN(c2ccc(NC(=S)NC(=O)c3ccco3)cc2)CC1	·	·	6.5	2.4	15.1*
CC(NC(=O)COC(=O)c1cc(Cl)nc(Cl)c1)c1ccccc1 (centres undefined)	5.0	1.7	-9.4	12.6	22.7*
COc1ccc(C(=O)Nc2nnc(CCc3ccccc3)s2)c(OC)c1	·	·	34.9*	-20.8	0.2
CC(=O)Nc1cc(-c2cccnc2)cn2c(-c3cccc(C(F)(F)F)c3)cnc12	·	·	-4.9	0.4	0.8
COc1ccc(-n2nc3cc(C)c(NC(C)=O)cc3n2)cc1	1.2	1.3	30.5*	-13.4	-0.6
O=C1CSC(=S)N1/N=C/c1cc(Br)c(O)c(Br)c1	·	·	45.0*	-8.0	106.3*
Clc1cccc(Cl)c1Cn1ccc(C2CC2)n1	-1.0	-0.5	4.2	5.6	16.4*
O=C(N/N=C\c1ccc([N+](=O)[O-])s1)C1COc2ccccc2O1 (centres undefined)	·	·	64.9*	-1.8	0.8
CCN1CCN(c2cc(C(C)(C)C)nc3c(-c4ccccc4)c(C)nn23)CC1	0.2	0.8	-8.6	11.8	17.8*
COc1ccc(CNC(=O)[C@@H]2CC=C[C@@H]3CCN(Cc4ccc(Cl)c(Cl)c4)C(=O)[C@@H]32)cc1	·	·	-6.0	-0.3	0.0
O=C1NC[C@H](CCCCN2C[C@H](Cc3ccc(O)cc3)N(CCC3CCCCC3)C(=O)C2=O)N(CC2CCCCC2)C1=O	·	·	-12.6	8.8	1.0
O=S(=O)(Nc1nc2ccccc2nc1NCc1ccco1)c1ccccc1	0.9	-0.1	24.5*	-6.3	-0.3
COc1ccc(Cl)cc1CNC[C@H]1O[C@@H](n2cnc3c(=O)[nH]c(N)nc32)[C@H](O)[C@@H]1O	·	·	5.8	6.8	-0.1
CCc1sc(C(=O)Nc2ccc(OC)c(S(=O)(=O)N3CCOCC3)c2)cc1C	·	·	-20.8	12.4	3.8
O=C(Cn1cnc2c(NCc3ccccc3)ncnc21)N1CCN(c2ccccn2)CC1	·	·	-2.3	9.1	1.4
Cc1cc(C)n2nc(S(=O)(=O)N(C)Cc3ccccc3)nc2n1	0.2	-0.3	-0.1	5.1	0.2
Cc1ccc(-n2c(-c3cccnc3)n[nH]c2=S)c(C)c1	-0.9	0.3	26.3*	-6.5	-0.2
Cc1cc2nc(-c3nnnn3-c3c(C)cccc3C)c(=O)[nH]c2cc1C	·	·	23.8*	-11.5	0.7
COC(=O)NNC(=O)C12CC3CC(CC(C3)C1)C2	0.4	0.7	-4.5	28.5	0.3
CCOC(=O)C1CCCN(CC(=O)c2ccc(F)cc2)C1 (centres undefined)	·	·	1.1	-1.2	6.1
CC(C)Cn1c(N)c(C(=O)COC(=O)c2ccc(O)cc2)c(=O)n(C)c1=O	2.4	1.6	-6.2	5.5	4.0
CCOc1ccc(NC(=O)CN2CCN(c3ccc(F)cc3)CC2)cc1S(=O)(=O)N1CCCC1	·	·	-9.2	15.4	1.3
O=C(NS(=O)(=O)N1CCCC1)C1=C(N2CCCC2)COC1=O	·	·	7.9	-19.5	-0.3
COc1ccccc1Cc1c(-c2cccc(Br)c2)nc2c(C)cc(Br)cn12	·	·	1.4	14.0	-0.1
SMILES	zfTRPN1 agonist	TRPML3 ag	CHO-K1 Ca antag	M1 PAM parental	M1 ag parental
CC1=C(C(=O)N(C(C)C)C(C)C)CC(CC(=O)NCCCCc2ccccc2)C(=O)N1Cc1ccc(C(C)(C)C)cc1 (centres undefined)	·	·	15.8	0.0	0.0
NC(=S)NNC(=O)C12CC3CC(CC(C3)C1)C2	28.5*	2.9	8.5	-6.0	19.1*
Fc1cccc(Cl)c1C1SCc2nc3ccccc3n21 (centres undefined)	·	·	5.8	1.5	3.8
CCOc1cc(OCC)cc(C(=O)N2CCC[C@@H]2C(=O)N2CCC[C@@H]2C(=O)NCc2ccccc2Cl)c1	·	·	9.9	-3.6	17.1*
COc1ccccc1NC(=O)CSc1nnc(C2CCCCC2)o1	-0.3	-0.5	23.7*	-8.6	-0.2
COc1ccc(NC(=O)C2Cc3c(-c4ccccc4)ccnc3O2)cc1OC (centres undefined)	·	·	4.9	-13.7	11.4
CCCN1C(=O)/C(=C/c2ccc(N3CCCC3)c(C)c2)NC1=S	84.6*	52.1*	59.6*	0.1	54.0*
Nc1ncnc2c1ncn2C1OC(CO)C2OC21 (centres undefined)	·	·	-10.8	16.5	1.2
O=C1c2cccc3c(N4CCCCC4)ccc(c23)C(=O)N1c1ccc(O)cc1	20.1*	11.9*	8.4	8.4	14.8
COc1ccc(S(=O)(=O)Nc2ccccc2SC)cc1C	-0.9	0.5	1.1	10.2	-0.2
CCS(=O)(=O)N1Cc2cc(C(=O)N(C)C)nc(-c3cccc(-c4ccc(F)cc4)c3)c2[C@H]1CCO	·	·	14.6	-0.1	0.0
Cc1ccc(-n2c(-c3ccc(Cl)cc3)n[nH]c2=S)c(C)c1	·	·	1.4	13.9	2.4
CCn1c(CNC(=O)c2cc(OC)c(OC)c(OC)c2)cc2ccccc21	·	·	4.5	1.5	6.6
FC(F)(F)Oc1ccccc1C(c1nnnn1C1CCCC1)N1CCN(C/C=C/c2ccccc2)CC1 (centres undefined)	·	·	-8.8	17.2	0.5
Cc1ccc(CC(CC(=O)O)C(=O)NCc2ccccc2)cc1 (centres undefined)	-1.4	0.6	-2.8	13.2	0.6
CC(=NNc1nc2ccccc2s1)c1ncccn1	·	·	27.4*	2.0	8.6
O=C1NC[C@H](Cc2ccccc2)N(C[C@@H]2CCCN2C[C@H](Cc2ccc(O)cc2)N2C[C@H](Cc3ccccc3)N(CCc3ccccc3)C(=O)C2=O)C1=O	·	·	10.5	-10.1	-0.3
CCCCOc1ccccc1NC(=O)c1ccco1	-2.4	-0.5	-11.5	16.3	-0.3
COc1ccc(-c2cc(C3CCN(c4cc(Cl)nc(N)n4)CC3)[nH]n2)cc1	5.5	0.2	3.3	-4.9	2.0
Cc1cc(C)cc(NC(=S)N2CCN(C(=O)c3ccco3)CC2)c1	·	·	25.4*	-28.2	-0.6
CCCNC(=O)C1(C)CCCN(C(=O)COc2ccc(Cl)cc2Cl)C1 (centres undefined)	·	·	-2.6	7.8	1.5
COc1ccc(-c2c(C)c3ccc(O)cc3oc2=O)cc1OC	·	·	-9.7	2.2	1.2
Nc1ccc(-c2c3ccc(=O)cc-3oc3cc(O)ccc23)cc1C(=O)O	·	·	27.0*	-27.7	133.5*
CC(C)c1ccc(NC(=O)Nc2nc(C(N)COCc3ccccc3)cs2)cc1 (centres undefined)	·	·	0.1	7.2	1.9
CCOC(=O)C1=CCN(S(=O)(=O)c2ccccc2C)C1c1ccc(Br)cc1 (centres undefined)	·	·	6.9	13.9	2.0
